Assays:
[1] = target: Sodium-dependent dopamine transporter (Homo sapiens, UniProt Q01959); assay: Inhibition of [18F]PET binding to dopamine transporter of human brain
[2] = target: Sodium-dependent dopamine transporter (Rattus norvegicus, UniProt P23977); assay: Displacement of [3H]CIT from dopamine transporter of rat striatal homogenate
[3] = target: Sodium-dependent serotonin transporter (Rattus norvegicus, UniProt P31652); assay: Displacement of [3H]cyanoimiprimine from serotonin transporter of rat cerebral cortical homogenate
Procedure, shortened: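 Rat cerebral cortical homogenates incubated with 0.71 nM [3H]cyanoimiprimine in a radioligand competition binding assay; affinity expressed as Ki in nM.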

[4] = target: Monoamine transporters; serotonin & dopamine (Rattus norvegicus) (UniProt P31652+P23977); assay: Ratio of Ki for dopamine and serotonin transporters; type: protein assay
Procedure, shortened: (§1)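 Selectivity calculated as Ki at SERT or NET divided by Ki at DAT. Ki values came from radioligand competition assays with tritiated ligands selective for each transporter in rat forebrain tissue preparations. A ratio above 1.0 means preference for DAT.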

[5] = target: Norepinephrine transporter (Rattus norvegicus, UniProt Q9WTR4); assay: Displacement of [3H]-nisoxetine from norepinephrine transporter of rat cerebral corticex homogenate
Procedure, shortened: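 Competition binding in rat cerebral cortical homogenates incubated with 0.35 nM [3H]nisoxetine; Ki reported in nM.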

[6] = target: Monoamine transporters; Norepininephrine & dopamine (Rattus norvegicus) (UniProt P23977+Q9WTR4); assay: Ratio of Ki for dopamine and norepinephrine transporters; type: protein assay; procedure, shortened: as §1

Norepinephrine transporter, sequence (Q9WTR4 whole entry): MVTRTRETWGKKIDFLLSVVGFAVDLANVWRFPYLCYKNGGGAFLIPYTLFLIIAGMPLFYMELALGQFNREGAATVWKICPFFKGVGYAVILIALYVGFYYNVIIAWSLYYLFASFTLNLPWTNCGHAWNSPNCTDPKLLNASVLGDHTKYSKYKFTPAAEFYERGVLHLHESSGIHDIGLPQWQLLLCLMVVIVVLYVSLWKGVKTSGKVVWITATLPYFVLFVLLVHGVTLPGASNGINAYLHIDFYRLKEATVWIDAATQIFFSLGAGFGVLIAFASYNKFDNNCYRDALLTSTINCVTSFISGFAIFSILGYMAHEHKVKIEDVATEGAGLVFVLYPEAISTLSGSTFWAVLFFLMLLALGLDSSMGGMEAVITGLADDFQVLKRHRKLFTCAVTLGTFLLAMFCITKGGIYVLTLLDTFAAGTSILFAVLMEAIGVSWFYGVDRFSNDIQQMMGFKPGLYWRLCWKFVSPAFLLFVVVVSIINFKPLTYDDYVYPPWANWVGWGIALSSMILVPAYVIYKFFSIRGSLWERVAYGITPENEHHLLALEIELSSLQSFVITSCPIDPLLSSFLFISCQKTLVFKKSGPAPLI
Monoamine transporters; serotonin & dopamine (Rattus norvegicus), sequence (P23977 whole entry, looked up): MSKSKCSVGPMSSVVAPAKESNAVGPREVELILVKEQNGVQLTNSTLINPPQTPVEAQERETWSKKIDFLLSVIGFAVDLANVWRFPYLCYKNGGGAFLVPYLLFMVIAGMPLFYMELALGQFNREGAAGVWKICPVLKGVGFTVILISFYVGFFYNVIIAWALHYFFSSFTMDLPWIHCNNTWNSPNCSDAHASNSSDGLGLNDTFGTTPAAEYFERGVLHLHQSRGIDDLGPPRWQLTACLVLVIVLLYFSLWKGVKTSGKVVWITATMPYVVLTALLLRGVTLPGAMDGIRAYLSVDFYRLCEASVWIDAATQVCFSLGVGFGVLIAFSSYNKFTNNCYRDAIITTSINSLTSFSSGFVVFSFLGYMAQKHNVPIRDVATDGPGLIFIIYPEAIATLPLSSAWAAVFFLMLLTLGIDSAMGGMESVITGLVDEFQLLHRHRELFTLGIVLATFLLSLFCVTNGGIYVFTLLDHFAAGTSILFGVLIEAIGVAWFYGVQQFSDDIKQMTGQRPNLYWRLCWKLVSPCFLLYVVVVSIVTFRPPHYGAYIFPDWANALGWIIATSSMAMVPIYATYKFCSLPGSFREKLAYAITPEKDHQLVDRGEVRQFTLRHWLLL
Monoamine transporters; serotonin & dopamine (Rattus norvegicus), sequence (P31652 whole entry, looked up): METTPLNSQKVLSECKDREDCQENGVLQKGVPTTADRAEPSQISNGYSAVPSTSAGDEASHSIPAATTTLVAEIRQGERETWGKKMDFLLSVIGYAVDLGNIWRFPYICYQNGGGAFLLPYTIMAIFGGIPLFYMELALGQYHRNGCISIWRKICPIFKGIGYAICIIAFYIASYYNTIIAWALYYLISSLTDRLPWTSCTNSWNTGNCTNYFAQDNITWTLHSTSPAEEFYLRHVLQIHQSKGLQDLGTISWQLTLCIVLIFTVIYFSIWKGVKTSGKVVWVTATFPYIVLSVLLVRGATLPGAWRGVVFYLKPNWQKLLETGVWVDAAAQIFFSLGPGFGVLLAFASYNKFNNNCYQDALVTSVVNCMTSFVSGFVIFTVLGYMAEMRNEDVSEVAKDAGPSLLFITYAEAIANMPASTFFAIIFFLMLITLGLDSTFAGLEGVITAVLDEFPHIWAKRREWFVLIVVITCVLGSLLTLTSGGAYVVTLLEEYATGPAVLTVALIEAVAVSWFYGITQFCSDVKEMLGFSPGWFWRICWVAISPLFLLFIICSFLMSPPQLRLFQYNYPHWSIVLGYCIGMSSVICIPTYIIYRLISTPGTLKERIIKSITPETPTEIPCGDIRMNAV
Sodium-dependent dopamine transporter (Rattus norvegicus, UniProt P23977), sequence (P23977 whole entry): as the sequence (P23977 whole entry, looked up) above
Sodium-dependent dopamine transporter (Homo sapiens, UniProt Q01959), sequence (Q01959 whole entry): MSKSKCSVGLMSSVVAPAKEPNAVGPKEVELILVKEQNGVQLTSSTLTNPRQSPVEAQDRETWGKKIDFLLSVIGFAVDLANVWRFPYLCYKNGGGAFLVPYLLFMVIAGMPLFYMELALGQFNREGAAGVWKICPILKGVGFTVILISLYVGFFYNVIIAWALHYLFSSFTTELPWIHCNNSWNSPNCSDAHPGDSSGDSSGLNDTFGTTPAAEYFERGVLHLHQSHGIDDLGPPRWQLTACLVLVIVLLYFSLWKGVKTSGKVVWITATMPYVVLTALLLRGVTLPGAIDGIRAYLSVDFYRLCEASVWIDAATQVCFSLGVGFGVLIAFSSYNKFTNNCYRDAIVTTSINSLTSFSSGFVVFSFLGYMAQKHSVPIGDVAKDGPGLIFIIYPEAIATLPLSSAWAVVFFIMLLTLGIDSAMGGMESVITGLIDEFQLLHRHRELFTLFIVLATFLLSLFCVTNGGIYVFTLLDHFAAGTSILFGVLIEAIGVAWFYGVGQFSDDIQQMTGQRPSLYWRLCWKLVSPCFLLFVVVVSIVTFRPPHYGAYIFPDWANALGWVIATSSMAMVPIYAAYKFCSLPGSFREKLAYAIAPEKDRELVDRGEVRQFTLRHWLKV
Sodium-dependent serotonin transporter, sequence (P31652 whole entry): as the sequence (P31652 whole entry, looked up) above

Row | SMILES | Ki [1] | Ki [2] | Ki [3] | Selectivity [4] | Ki [5] | Selectivity [6]
1 | CN1C2CCC1C(C(=O)OCCCF)C(c1ccc(Br)cc1)C2 (stereo not given) | 5 nM | 1.91 nM | 2.86 nM | 1.5 | 244 nM | 128
2 | COC(=O)C1C(c2ccc(Br)cc2)CC2CCC1N2C (stereo not given) |  | 0.3 nM | 4.95 nM | 0.06 | 15.3 nM | 0.02
3 | O=C(OCCF)C1C(c2ccc(Br)cc2)CC2CCC1N2CCCF (stereo not given) |  | 10.6 nM | 18.3 nM | 1.72 | 2.03 nM | 0.19
4 | O=C(OCCF)C1C2CCC(CC1c1ccc(I)cc1)N2 (stereo not given) | 5 nM | 0.85 nM | 0.18 nM | 0.21 |  | 
5 | CN1C2CCC1C(C(=O)OCCF)C(c1ccc(Br)cc1)C2 (stereo not given) | 5 nM | 2.33 nM | 5.1 nM | 2.19 | 280 nM | 120
6 | CN1C2CCC1C(C(=O)NCCF)C(c1ccc(Br)cc1)C2 (stereo not given) |  | 25.7 nM | 38.7 nM | 1.51 |  | 
7 | O=C(OCCF)C1C2CCC(CC1c1ccc(Br)cc1)N2 (stereo not given) | 5 nM | 0.57 nM | 0.24 nM | 0.42 | 15.2 nM | 26.7
8 | COC(=O)C1C2CCC(CC1c1ccc(Br)cc1)N2 (stereo not given) |  | 0.52 nM | 0.95 nM |  | 1.02 nM | 
9 | COC(=O)C1C(c2ccc(Br)cc2)CC2CCC1N2CCCF (stereo not given) |  |  |  | 10.9 |  | 58.9
10 | CN1C2CCC1C(C(=O)NCCF)C(c1ccc(I)cc1)C2 (stereo not given) |  | 44.5 nM | 30.8 nM | 0.69 | > 10000 nM | > 225
11 | CN1C2CCC1C(C(=O)OCCF)C(c1ccc(I)cc1)C2 (stereo not given) |  |  | 4.02 nM | 4.3 | 116 nM | 125
12 | O=C(OCCCF)C1C2CCC(CC1c1ccc(Br)cc1)N2 (stereo not given) | 5 nM | 0.72 nM | 0.3 nM | 0.42 | 8.85 nM | 12.3
